In ChEMBL document CHEMBL5724801, “EUbOPEN Chemogenomics Library - Multiplex” (2024):
Values joined by “and” are separate entries in the source; they are usually repeats but may differ in a detail not shown here. Identical values can stand only once.

Test system: HEK-293T
Experiment: Multiplex assay against HEK293T
Assay type: toxicity, cell-based
Details: human
In short: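 At seeding, live cells were stained with Hoechst33342, BioTracker Green Microtubule Cytoskeleton Dye, MitoTracker Red and Annexin V Alexa Fluor 680. After compound addition they were imaged on a CQ1 microscope at 37°C and 5% CO2, and CellPathfinder machine-learning gating sorted them into Hoechst high-intensity objects or normal cells, with normal cells further split into healthy, pyknosed or fragmented nuclei and pyknosed cells into mitotic or apoptotic. Tubulin, mitochondrial-mass and membrane-permeability phenotypes are given as per cents of cells with healthy nuclei.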

[1] = 12 h, 1 µM, compound concentration 1 uM
[2] = 12 h, 10 µM, compound concentration 10 uM
[3] = 24 h, 1 µM, compound concentration 1 uM
[4] = 24 h, 10 µM, compound concentration 10 uM
[5] = 48 h, 1 µM, compound concentration 1 uM
[6] = 48 h, 10 µM, compound concentration 10 uM

Cl.Cl.N#Cc1ccc(O[C@@H]2c3ccccc3C[C@H]2N2CCC[C@@H](N)C2)c(Cl)c1
Population Apoptotic (%) [1]: 8.75% and 10.31% | Population Fragmented Nuclei (%) [1]: 2.35% and 6.14% | Population Hoechst High Intensity Objects (%) [1]: 0% | Population Membrane Permeable-Phenotype (%) [1]: 1.16% and 0% | Population Mitochondria Different-Phenotype (%) [1]: 36.63% and 30% | Population Mitotic Cells (%) [1]: 91.25% and 89.69% | Population Normal (%) [1]: 100% | Population Pyknosed Nuclei (%) [1]: 47.06% and 85.09% | Population Tubulin-Different-Phenotype (%) [1]: 26.16% and 50% | Total Cell Count [1]: 340 and 114 | Population Apoptotic (%) [2]: 22.15% and 32.8% | Population Fragmented Nuclei (%) [2]: 4.33% and 4.76% | Population Healthy Nuclei (%) [2]: 27.27% and 10.2% | Population Hoechst High Intensity Objects (%) [2]: 0.86% and 0% | Population Membrane Permeable-Phenotype (%) [2]: 0% and 13.33% | Population Mitochondria Different-Phenotype (%) [2]: 28.57% and 33.33% | Population Mitotic Cells (%) [2]: 77.85% and 67.2% | Population Normal (%) [2]: 99.14% and 100% | Population Pyknosed Nuclei (%) [2]: 68.4% and 85.03% | Population Tubulin-Different-Phenotype (%) [2]: 71.43% and 93.33% | Total Cell Count [2]: 233 and 147 | Population Apoptotic (%) [3]: 26.62% and 47.67% | Population Fragmented Nuclei (%) [3]: 1.19% and 8.11% | Population Hoechst High Intensity Objects (%) [3]: 0.2% and 0% | Population Membrane Permeable-Phenotype (%) [3]: 2.03% and 0% | Population Mitochondria Different-Phenotype (%) [3]: 30.14% and 50% | Population Mitotic Cells (%) [3]: 73.38% and 52.33% | Population Normal (%) [3]: 99.8% and 100% | Population Pyknosed Nuclei (%) [3]: 30.5% and 77.48% | Population Tubulin-Different-Phenotype (%) [3]: 42.9% and 56.25% | Population Apoptotic (%) [4]: 63.58% and 76.03% | Population Fragmented Nuclei (%) [4]: 3.91% and 5.04% | Population Hoechst High Intensity Objects (%) [4]: 1.16% and 0% | Population Membrane Permeable-Phenotype (%) [4]: 1.05% and 9.09% | Population Mitochondria Different-Phenotype (%) [4]: 72.63% and 63.64% | Population Mitotic Cells (%) [4]: 36.42% and 23.97% | Population Normal (%) [4]: 98.84% and 100% | Population Pyknosed Nuclei (%) [4]: 58.98% and 87.05% | Population Tubulin-Different-Phenotype (%) [4]: 93.68% and 90.91% | Total Cell Count [4]: 259 and 139 | Population Fragmented Nuclei (%) [5]: 2.55% and 7.63% | Population Healthy Nuclei (%) [5]: 83.85% and 39.83% | Population Hoechst High Intensity Objects (%) [5]: 0.11% and 0% | Population Membrane Permeable-Phenotype (%) [5]: 7.35% and 0% | Population Mitochondria Different-Phenotype (%) [5]: 44.61% and 70.21% | Population Mitotic Cells (%) [5]: 90.62% and 66.13% | Population Normal (%) [5]: 99.89% and 100% | Population Apoptotic (%) [6]: 63.04% and 79.59% | Population Fragmented Nuclei (%) [6]: 2.57% and 5.97% | Population Healthy Nuclei (%) [6]: 58% and 20.9% | Population Hoechst High Intensity Objects (%) [6]: 1.69% and 0.74% | Population Membrane Permeable-Phenotype (%) [6]: 1.48% and 7.14% | Population Mitochondria Different-Phenotype (%) [6]: 95.07% and 92.86% | Population Mitotic Cells (%) [6]: 36.96% and 20.41% | Population Normal (%) [6]: 98.31% and 99.26% | Population Pyknosed Nuclei (%) [6]: 39.43% and 73.13% | Population Tubulin-Different-Phenotype (%) [6]: 30.05% and 89.29% | Total Cell Count [6]: 356 and 135

O=C1NCc2ccc3c(-c4cccc(Cl)c4)c[nH]c3c21
Population Apoptotic (%) [1]: 9.74% and 10.57% | Population Fragmented Nuclei (%) [1]: 0.72% and 0.69% | Population Hoechst High Intensity Objects (%) [1]: 0.36% and 0% | Population Membrane Permeable-Phenotype (%) [1]: 0% | Population Mitochondria Different-Phenotype (%) [1]: 41.8% and 23.81% | Population Mitotic Cells (%) [1]: 90.26% and 89.43% | Population Normal (%) [1]: 99.64% and 100% | Population Pyknosed Nuclei (%) [1]: 55.4% and 84.83% | Total Cell Count [1]: 279 and 145 | Population Apoptotic (%) [2]: 21.19% and 16.81% | Population Fragmented Nuclei (%) [2]: 1.88% and 2.24% | Population Healthy Nuclei (%) [2]: 27.23% and 13.43% | Population Hoechst High Intensity Objects (%) [2]: 0.47% and 4.29% | Population Membrane Permeable-Phenotype (%) [2]: 0% | Population Mitotic Cells (%) [2]: 78.81% and 83.19% | Population Normal (%) [2]: 99.53% and 95.71% | Population Pyknosed Nuclei (%) [2]: 70.89% and 84.33% | Population Tubulin-Different-Phenotype (%) [2]: 5.17% and 11.11% | Total Cell Count [2]: 214 and 140 | Population Apoptotic (%) [3]: 26.79% and 11.65% | Population Fragmented Nuclei (%) [3]: 3.63% and 0.67% | Population Healthy Nuclei (%) [3]: 59.41% and 30.2% | Population Hoechst High Intensity Objects (%) [3]: 0% | Population Membrane Permeable-Phenotype (%) [3]: 0% | Population Mitotic Cells (%) [3]: 73.21% and 88.35% | Population Normal (%) [3]: 100% | Population Pyknosed Nuclei (%) [3]: 36.96% and 69.13% | Population Tubulin-Different-Phenotype (%) [3]: 7.78% and 8.89% | Total Cell Count [3]: 303 and 149 | Population Apoptotic (%) [4]: 31.52% and 52.43% | Population Fragmented Nuclei (%) [4]: 1.99% and 3.12% | Population Healthy Nuclei (%) [4]: 24.7% and 16.41% | Population Hoechst High Intensity Objects (%) [4]: 0% and 3.76% | Population Membrane Permeable-Phenotype (%) [4]: 0% and 4.76% | Population Mitochondria Different-Phenotype (%) [4]: 56.45% and 23.81% | Population Mitotic Cells (%) [4]: 68.48% and 47.57% | Population Normal (%) [4]: 100% and 96.24% | Population Pyknosed Nuclei (%) [4]: 73.31% and 80.47% | Population Tubulin-Different-Phenotype (%) [4]: 1.61% and 0% | Total Cell Count [4]: 251 and 133 | Population Apoptotic (%) [5]: 20.62% and 21.52% | Population Fragmented Nuclei (%) [5]: 3.28% and 0.63% | Population Healthy Nuclei (%) [5]: 72.22% and 49.69% | Population Hoechst High Intensity Objects (%) [5]: 0.5% and 0% | Population Membrane Permeable-Phenotype (%) [5]: 0.35% and 0% | Population Mitotic Cells (%) [5]: 79.38% and 78.48% | Population Normal (%) [5]: 99.5% and 100% | Population Pyknosed Nuclei (%) [5]: 24.49% and 49.69% | Total Cell Count [5]: 398 and 159 | Population Apoptotic (%) [6]: 54.1% and 46.85% | Population Fragmented Nuclei (%) [6]: 4.95% and 2.36% | Population Hoechst High Intensity Objects (%) [6]: 0.45% and 0.78% | Population Membrane Permeable-Phenotype (%) [6]: 0% | Population Mitochondria Different-Phenotype (%) [6]: 83.15% and 38.46% | Population Mitotic Cells (%) [6]: 45.9% and 53.15% | Population Normal (%) [6]: 99.55% and 99.22% | Population Pyknosed Nuclei (%) [6]: 54.95% and 87.4% | Total Cell Count [6]: 223 and 128
